Source: ChEMBL document CHEMBL1140127, “Enantiomeric propanolamines as selective N-methyl-D-aspartate 2B receptor antagonists” (J Med Chem, 2008)
Activity calls are given as the source filed them.

Key:
Neuron = assay: Inhibition of tetrodotoxin-sensitive voltage-gated sodium current in E17 Sprague-Dawley rat neurons at 3 uM at holding potential of […] by whole cell patch clamp method; assay type: functional
Brain = assay: Drug level in rat brain at 30 mg/kg, ip by LC-MS/MS analysis; assay type: ADME, organism-based; parameters: dose 30 mg/kg, route intraperitoneal
How it was run: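 Rats, n = 3 per dose, given 30 mg/kg ip in 2% dimethyl acetamide/98% 5% 2-hydroxypropyl cyclodextrin after overnight fasting. Brain weighed and homogenized on ice in 50 mM phosphate buffer. Homogenate extracted with 5 volumes of cold acetonitrile, then centrifuged. Parent compound quantified by LC-MS/MS in MRM mode against a standard curve.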

[1] = Protein binding in human plasma; assay type: ADME, cell-free; conditions: read-out: PPB (converted)
[2] = biological target: T1, Adrenergic receptor alpha-1 (Rattus norvegicus, UniProt P15823+P23944+P43140); assay: Displacement of [3H]prazosin from alpha1 adrenergic receptor in rat brain; assay type: tissue-based
T1 sequence (P15823 whole entry): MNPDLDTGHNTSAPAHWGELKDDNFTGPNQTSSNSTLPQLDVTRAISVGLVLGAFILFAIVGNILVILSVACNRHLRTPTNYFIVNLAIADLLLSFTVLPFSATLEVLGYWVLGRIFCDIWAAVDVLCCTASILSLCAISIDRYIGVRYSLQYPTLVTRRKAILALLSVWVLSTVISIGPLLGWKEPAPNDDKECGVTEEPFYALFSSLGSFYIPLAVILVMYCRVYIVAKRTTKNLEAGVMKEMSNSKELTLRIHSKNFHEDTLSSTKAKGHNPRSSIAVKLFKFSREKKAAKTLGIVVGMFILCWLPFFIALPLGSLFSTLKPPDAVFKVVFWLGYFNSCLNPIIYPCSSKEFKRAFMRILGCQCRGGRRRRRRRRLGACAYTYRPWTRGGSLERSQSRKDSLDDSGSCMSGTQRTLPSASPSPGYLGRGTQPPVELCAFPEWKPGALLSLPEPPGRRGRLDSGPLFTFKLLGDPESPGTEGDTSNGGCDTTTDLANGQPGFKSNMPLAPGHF
T1 sequence (P23944 whole entry): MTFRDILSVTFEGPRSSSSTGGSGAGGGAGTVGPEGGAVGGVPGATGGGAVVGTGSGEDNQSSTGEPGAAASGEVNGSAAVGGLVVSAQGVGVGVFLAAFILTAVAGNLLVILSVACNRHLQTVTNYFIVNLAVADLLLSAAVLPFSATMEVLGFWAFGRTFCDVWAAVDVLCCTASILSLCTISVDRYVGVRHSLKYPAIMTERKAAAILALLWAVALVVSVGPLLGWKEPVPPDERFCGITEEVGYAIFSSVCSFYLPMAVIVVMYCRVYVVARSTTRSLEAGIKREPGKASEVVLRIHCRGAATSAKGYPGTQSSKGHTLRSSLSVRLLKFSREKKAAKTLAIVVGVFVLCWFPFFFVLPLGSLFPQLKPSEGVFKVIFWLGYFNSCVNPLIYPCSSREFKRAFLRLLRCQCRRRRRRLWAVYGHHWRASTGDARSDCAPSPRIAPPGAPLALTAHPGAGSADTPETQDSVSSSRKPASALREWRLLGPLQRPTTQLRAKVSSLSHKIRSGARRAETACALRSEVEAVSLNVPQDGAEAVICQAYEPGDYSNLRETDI
T1 sequence (P43140 whole entry): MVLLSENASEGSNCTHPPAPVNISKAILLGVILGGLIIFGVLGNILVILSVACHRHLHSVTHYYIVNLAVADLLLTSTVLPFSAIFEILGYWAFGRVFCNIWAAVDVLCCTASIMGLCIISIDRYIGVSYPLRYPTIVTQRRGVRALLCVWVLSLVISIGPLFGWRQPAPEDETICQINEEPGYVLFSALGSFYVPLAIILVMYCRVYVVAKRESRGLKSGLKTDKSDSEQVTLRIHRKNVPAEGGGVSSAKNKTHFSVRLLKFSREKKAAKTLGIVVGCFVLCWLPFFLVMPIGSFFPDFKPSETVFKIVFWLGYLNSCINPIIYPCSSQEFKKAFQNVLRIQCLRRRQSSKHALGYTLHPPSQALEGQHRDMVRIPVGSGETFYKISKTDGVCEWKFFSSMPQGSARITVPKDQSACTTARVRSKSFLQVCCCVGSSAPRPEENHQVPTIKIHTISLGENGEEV
How it was run: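 Rat brain membranes; displacement of [3H]-prazosin at 4–6 concentrations, each point in duplicate. IC50 from displacement curves fitted by nonlinear least-squares regression.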

[3] = biological target: Glutamate NMDA receptor; Grin1/Grin2c (Rattus norvegicus) (UniProt P35439+Q00961); assay: Inhibition of rat recombinant NR1/NR2C receptor expressed in Xenopus oocytes assessed as inhibition of glutamate and glycine-induced evoked current at 3uM by two electrode voltage clamp method; assay type: cell-based; conditions: Oocyte
[4] = biological target: Sodium-dependent dopamine transporter (Homo sapiens, UniProt Q01959); assay: Binding affinity to dopamine transporter
Chain of Sodium-dependent dopamine transporter (Q01959 whole entry): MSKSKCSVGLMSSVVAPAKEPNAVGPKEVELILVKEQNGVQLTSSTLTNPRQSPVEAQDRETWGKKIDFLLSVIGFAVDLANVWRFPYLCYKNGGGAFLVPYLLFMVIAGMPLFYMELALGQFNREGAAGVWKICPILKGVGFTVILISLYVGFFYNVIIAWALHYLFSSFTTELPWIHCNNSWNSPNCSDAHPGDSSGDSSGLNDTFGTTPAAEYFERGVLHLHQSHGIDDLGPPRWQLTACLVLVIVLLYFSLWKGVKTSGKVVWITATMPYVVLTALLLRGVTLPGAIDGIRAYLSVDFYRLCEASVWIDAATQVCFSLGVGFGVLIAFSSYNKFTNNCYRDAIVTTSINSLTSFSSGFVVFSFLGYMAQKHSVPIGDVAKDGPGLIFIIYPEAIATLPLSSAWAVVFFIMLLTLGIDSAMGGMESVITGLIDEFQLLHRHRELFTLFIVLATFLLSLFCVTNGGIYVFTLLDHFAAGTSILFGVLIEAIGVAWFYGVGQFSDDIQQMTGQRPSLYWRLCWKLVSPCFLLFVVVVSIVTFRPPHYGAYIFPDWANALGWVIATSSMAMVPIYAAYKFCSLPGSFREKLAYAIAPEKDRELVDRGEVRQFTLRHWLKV

[5] = biological target: Glutamate receptor 2 (Rattus norvegicus) (UniProt P19491); assay: Inhibition of rat recombinant GluR2/GluR3 expressed in Xenopus oocytes assessed as inhibition of kainate-induced evoked current at 3 uM by two electrode voltage clamp method; assay type: cell-based; conditions: Oocyte
Chain of Glutamate receptor 2 (Rattus norvegicus) (P19491 whole entry): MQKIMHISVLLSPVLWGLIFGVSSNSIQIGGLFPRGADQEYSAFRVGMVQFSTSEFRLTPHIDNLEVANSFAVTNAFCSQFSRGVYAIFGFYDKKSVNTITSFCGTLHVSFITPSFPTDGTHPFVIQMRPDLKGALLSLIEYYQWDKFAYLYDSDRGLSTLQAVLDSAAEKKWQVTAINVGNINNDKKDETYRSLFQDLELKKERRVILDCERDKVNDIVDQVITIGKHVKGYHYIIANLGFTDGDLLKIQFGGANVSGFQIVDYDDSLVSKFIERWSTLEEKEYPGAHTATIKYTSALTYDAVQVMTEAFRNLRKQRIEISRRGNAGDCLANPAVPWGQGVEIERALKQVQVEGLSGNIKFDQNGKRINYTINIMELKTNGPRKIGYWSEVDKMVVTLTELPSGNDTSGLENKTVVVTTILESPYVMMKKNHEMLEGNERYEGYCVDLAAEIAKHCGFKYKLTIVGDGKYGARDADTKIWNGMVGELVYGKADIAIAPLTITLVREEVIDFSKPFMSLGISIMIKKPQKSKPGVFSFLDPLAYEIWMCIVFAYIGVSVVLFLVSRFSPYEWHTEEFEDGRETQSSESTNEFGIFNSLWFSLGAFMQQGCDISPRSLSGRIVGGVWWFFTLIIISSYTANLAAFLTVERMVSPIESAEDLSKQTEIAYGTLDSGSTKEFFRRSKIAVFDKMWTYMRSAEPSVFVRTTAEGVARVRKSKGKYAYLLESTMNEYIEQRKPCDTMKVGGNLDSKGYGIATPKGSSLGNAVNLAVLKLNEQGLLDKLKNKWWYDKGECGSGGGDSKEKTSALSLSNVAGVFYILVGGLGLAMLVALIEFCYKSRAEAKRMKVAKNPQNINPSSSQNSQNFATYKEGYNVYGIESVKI
How it was run: (§1)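 Xenopus oocytes injected with 5–10 ng rat receptor cRNA and kept in Barth's solution at 18 °C. Two-electrode voltage clamp at −40 mV and 23 °C, 2–7 days after injection, in 90 NaCl/1 KCl/10 HEPES/0.5 BaCl2 mM at pH 7.3 or 7.6. Agonists: 50 μM kainate for GluR3, GluR4 and GluR2/3; 3 nM domoate for GluR6; 100 μM AMPA for GluR6/KA1. Current expressed as % of control; paired t test.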

[6] = biological target: Glutamate receptor ionotropic, kainate 2 (Rattus norvegicus) (UniProt P42260); assay: Inhibition of rat recombinant GluR6 expressed in Xenopus oocytes assessed as inhibition of domoate-induced evoked current at 3 uM by two electrode voltage clamp method; assay type: cell-based; conditions: Oocyte; how it was run: as §1
Chain of Glutamate receptor ionotropic, kainate 2 (Rattus norvegicus) (P42260 whole entry): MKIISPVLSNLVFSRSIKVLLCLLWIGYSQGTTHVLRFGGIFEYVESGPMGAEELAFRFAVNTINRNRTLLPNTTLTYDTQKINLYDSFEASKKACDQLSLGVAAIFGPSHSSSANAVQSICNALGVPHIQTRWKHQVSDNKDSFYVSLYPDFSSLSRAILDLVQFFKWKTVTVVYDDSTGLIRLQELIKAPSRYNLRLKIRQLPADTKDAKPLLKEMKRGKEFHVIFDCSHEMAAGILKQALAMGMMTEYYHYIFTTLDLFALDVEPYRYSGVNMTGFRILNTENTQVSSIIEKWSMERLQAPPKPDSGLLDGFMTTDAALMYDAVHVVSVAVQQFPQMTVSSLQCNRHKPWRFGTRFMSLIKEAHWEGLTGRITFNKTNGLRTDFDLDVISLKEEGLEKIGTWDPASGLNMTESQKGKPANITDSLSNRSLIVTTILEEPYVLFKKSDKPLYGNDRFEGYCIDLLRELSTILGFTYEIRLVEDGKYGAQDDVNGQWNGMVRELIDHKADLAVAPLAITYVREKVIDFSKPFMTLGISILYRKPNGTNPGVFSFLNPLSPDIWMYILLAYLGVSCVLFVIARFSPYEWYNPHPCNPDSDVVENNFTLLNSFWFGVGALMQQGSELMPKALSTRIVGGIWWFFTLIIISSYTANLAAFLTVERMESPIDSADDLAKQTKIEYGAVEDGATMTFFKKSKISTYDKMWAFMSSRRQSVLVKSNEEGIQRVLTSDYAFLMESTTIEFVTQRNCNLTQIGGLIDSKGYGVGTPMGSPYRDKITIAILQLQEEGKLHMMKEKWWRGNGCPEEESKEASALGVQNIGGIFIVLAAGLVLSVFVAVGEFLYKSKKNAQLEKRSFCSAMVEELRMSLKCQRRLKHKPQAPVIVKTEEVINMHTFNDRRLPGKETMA

Mus musculus [7] = assay: Neuroprotective effect against middle cerebral artery occlusion-induced transient focal ischemia in C57BL/6 mouse at 30 mg/kg, ip administered 30 mins before occlusion; assay type: functional; conditions: route intraperitoneal
How it was run: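 Male C57BL/6 mice, 3–5 months, under 2% isoflurane at 37 °C. Left MCA occluded with an intraluminal suture for 30 min, confirmed by laser Doppler flow below 20%. Injection ip (10 mL/kg) given 30 min before occlusion. After 24 h, brains cut into 2 mm sections and stained with 2% TTC; infarct volume thresholded and edema-corrected. Operator blinded; Mann–Whitney test.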

Mus musculus [8] = species on record: Mus musculus; conditions: 3 uM
[9] = biological target: Sodium-dependent serotonin transporter (Homo sapiens, UniProt P31645); assay: Binding affinity to serotonin transporter
Chain of Sodium-dependent serotonin transporter (P31645 whole entry): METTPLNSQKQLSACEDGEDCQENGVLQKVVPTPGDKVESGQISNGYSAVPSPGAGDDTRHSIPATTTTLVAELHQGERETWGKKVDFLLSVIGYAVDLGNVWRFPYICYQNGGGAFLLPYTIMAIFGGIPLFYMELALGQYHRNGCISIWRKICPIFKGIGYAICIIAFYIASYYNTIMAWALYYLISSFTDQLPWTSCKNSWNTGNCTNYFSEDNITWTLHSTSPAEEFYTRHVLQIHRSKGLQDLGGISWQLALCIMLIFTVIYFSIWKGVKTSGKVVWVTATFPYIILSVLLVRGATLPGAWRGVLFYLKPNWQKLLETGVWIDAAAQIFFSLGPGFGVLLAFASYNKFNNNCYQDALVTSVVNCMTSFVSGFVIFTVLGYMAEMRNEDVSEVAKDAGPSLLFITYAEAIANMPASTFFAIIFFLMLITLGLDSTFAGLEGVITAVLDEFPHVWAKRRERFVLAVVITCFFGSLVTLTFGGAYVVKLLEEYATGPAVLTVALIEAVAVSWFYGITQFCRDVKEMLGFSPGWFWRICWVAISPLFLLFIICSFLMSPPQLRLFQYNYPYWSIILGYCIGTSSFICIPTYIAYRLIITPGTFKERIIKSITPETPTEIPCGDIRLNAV

[10] = Ratio of drug level in rat brain to plasma by LC-MS/MS analysis; assay type: ADME
How it was run: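 Rats (n = 3 per dose) received a 4 mg/kg single iv bolus via the tail vein or 30 mg/kg ip, in 2% dimethyl acetamide/98% 5% 2-hydroxypropyl cyclodextrin, after an overnight fast. Plasma was taken at 5–240 min. Brain was homogenized in 50 mM phosphate buffer. Samples were extracted with 5 volumes of cold acetonitrile and read by LC-MS/MS (MRM) against a standard curve.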

SMILES: CS(=O)(=O)Nc1ccc(OC[C@@H](O)CNCCc2ccc(Cl)c(Cl)c2)cc1
- Activity (Neuron): 1.27 nanoampere
- concentration (Brain): 170 nM
- fraction unbound [1]: 0.02
- IC50 [2]: 2.4 µM
- Activity [3]: inactive
- IC50 [4]: 0.5 µM
- Activity [5]: inactive
- Activity [6]: inactive
- Activity (Mus musculus [7]): >30%
- inhibition (Mus musculus [8]): 102%
- IC50 [9]: > 3 µM
- Ratio [10]: < 0.05
